Screening data deposited in PubChem BioAssay by several laboratories.
Myeloid diff MLP – induction of myeloid progenitor differentiation, primary screen, cell-based, flow cytometry, MLPCN library; ER-HoxA9 myeloid progenitors, lysozyme-GFP differentiation; calls only at 10 µM; hit rate 1% among 360,000; AID 624256, 2012;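 active means normalized GFP-positive differentiation at or above the plate's own cutoff, the solvent-only control mean plus 3 SD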;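 further: cells exposed to compound for four days before flow analysis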
EBI2 block – EBI2 receptor antagonists, beta-arrestin recruitment, primary screen, cell-based, luminescence, 7a,25-OHC stimulation, uHTS. 7a,25-OHC stimulated. inhibition, % at 5 µM. hit rate 0.81% among 360,000; in the data active means inhibition above about 38%;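 further: enzyme fragment complementation signal reports receptor beta-arrestin coupling in cells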
MC4R antag cAMP – MC4R antagonists of cAMP signaling, primary screen, cell-based, TR-FRET, antagonist arm of biased-ligand search; Melanocortin receptor 4 (Homo sapiens), P32245; hit rate 0.48% among 360,000; inhibition, % at 6.5 µM; MC4R-expressing cells, MTII-stimulated cAMP, LANCE TR-FRET; AID 540295, 2011;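 active means inhibition above its plate's cutoff, the mean of tested wells on that plate plus 3 SD, cut at about 29% in these data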
Target sequence (P32245 whole entry, looked up): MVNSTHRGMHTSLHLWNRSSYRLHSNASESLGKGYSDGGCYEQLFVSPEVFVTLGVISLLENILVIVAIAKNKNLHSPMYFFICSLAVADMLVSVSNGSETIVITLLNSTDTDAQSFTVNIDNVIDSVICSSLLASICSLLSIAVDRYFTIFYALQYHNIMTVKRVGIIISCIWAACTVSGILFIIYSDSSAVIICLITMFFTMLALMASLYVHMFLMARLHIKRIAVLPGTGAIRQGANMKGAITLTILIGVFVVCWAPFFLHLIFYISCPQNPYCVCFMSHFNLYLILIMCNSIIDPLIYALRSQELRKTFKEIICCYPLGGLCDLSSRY
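Test system: U2OS cells stably expressing human melanocortin 4 receptor (MC4R); also added: Melanotan II challenge; compound: 6.5 µM single dose; timing: 30-min compound preincubation, 1-h Melanotan II challenge, 1-h detection, room temperature; signal: Eu-cAMP/anti-cAMP TR-FRET, emission 671 nm; repeats: one well per compound, no replicates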
MC4R ag barr – MC4R agonists recruiting beta-arrestin, primary screen, cell-based, luminescence, agonist arm of biased-ligand search. Melanocortin receptor 4 (Homo sapiens), P32245. U2OS MC4R beta-arrestin complementation; percent of melanotan II response, DMSO zero. activation, % at 8.9 µM. hit rate 0.98% among 360,000. AID 540308, 2011;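 active means activation above a per-plate cutoff, the mean activation of sample wells on that plate plus 3 SD, cut at about 8% in these data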
Exocytosis inh – LAMP-1 surface exposure blockers, TALL-104 cells – cell-based, flow cytometry, MLPCN library, primary screen; hit rate 0.66% among 360,000; inhibition, % at 10 µM; TALL-104 LAMP-1 surface exposure; cells stimulated with thapsigargin and PMA;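 active means inhibition above about 55%, limit read from the data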
A number is an active result; ! = a repeat was not active. Sampled rows, rich in hits. Any-hit rate of the full collection: about 3.7%.

Screening CCN(CC)c1ccc(/C=C/C(=O)C2C(=O)C=C(C)OC2=O)cc1 (stereo not drawn) returned Myeloid diff MLP active, EBI2 block inactive, MC4R antag cAMP inactive, MC4R ag barr inactive and Exocytosis inh inactive.
For O=C(NCc1ccc2c(c1)OCO2)C1CCCN(S(=O)(=O)c2cccc3cccnc23)C1 (stereo not drawn) the results were Myeloid diff MLP active, EBI2 block inactive, MC4R antag cAMP inactive, MC4R ag barr inactive and Exocytosis inh inactive.
`Cc1ccc2c(cnn2C(=O)CCC(=O)N2CCCCC2)c1` gave Myeloid diff MLP inactive, EBI2 block inactive, MC4R antag cAMP inactive, MC4R ag barr inactive and Exocytosis inh inactive.
`O=C(OCC(=O)N1CCN(c2ccccc2)CC1)c1nc(Cl)ccc1Cl` gave Myeloid diff MLP inactive, EBI2 block inactive, MC4R antag cAMP inactive, MC4R ag barr inactive and Exocytosis inh inactive.
CC1(C)CC[C@]2(C(=O)O)CC[C@]3(C)C(=CCC4[C@@]5(C)CC[C@H](O)C(C)(C)C5CC[C@]43C)C2C1 (stereo partly drawn) was read as Myeloid diff MLP inactive, EBI2 block inactive, MC4R antag cAMP inactive, MC4R ag barr inactive and Exocytosis inh 56.
Cc1ccc(CNC(=O)c2ccc(N3CCC4(CC3)CC(c3ccccc3)=NO4)c(NC(=O)c3ccccc3)c2)cc1 was read as Myeloid diff MLP inactive, EBI2 block inactive, MC4R antag cAMP inactive, MC4R ag barr inactive and Exocytosis inh inactive.
For COc1ccc(S(=O)(=O)N2CCOCC2)cc1NC(=O)COC(=O)C1CC1C (stereo not drawn) the results were Myeloid diff MLP inactive, EBI2 block inactive, MC4R antag cAMP inactive, MC4R ag barr inactive and Exocytosis inh inactive.
CC(=O)Nc1ccc(-c2ccnc3c2CC(C)(C(=O)NCc2ccc(N4CCN(C)CC4)cc2)O3)cc1 (stereo not drawn) was read as Myeloid diff MLP inactive, EBI2 block inactive, MC4R antag cAMP inactive, MC4R ag barr inactive and Exocytosis inh inactive.
Screening COC(=O)[C@@H](NCc1cccc(CN[C@H](C(=O)OC)c2ccccc2)c1)c1ccccc1 returned Myeloid diff MLP inactive, EBI2 block inactive, MC4R antag cAMP inactive, MC4R ag barr inactive and Exocytosis inh 66.
`Cc1sc2ccc3sccc3c2[n+]1C` gave Myeloid diff MLP inactive, EBI2 block inactive, MC4R antag cAMP inactive, MC4R ag barr inactive and Exocytosis inh 83.
For COC(=O)[C@H](Cc1ccccc1)NC(=O)[C@@H](N)CC(=O)OCc1ccccc1 the results were Myeloid diff MLP active, EBI2 block inactive, MC4R antag cAMP inactive, MC4R ag barr inactive and Exocytosis inh inactive.
Screening COc1ccc(-n2c(COc3ccc(C)cc3)nnc2SCC(=O)O)cc1 returned Myeloid diff MLP inactive, EBI2 block inactive, MC4R antag cAMP inactive, MC4R ag barr inactive and Exocytosis inh inactive.
Screening CCOC(=O)C(=C1Nc2ccccc2N1)n1c(-c2ccco2)nc2ccccc21 returned Myeloid diff MLP inactive, EBI2 block inactive and Exocytosis inh 98.
Screening O=C1Nc2ccccc2-n2nnnc2C1N1CCN(c2ccc(C(F)(F)F)cn2)CC1 (stereo not drawn) returned Myeloid diff MLP inactive, EBI2 block inactive and Exocytosis inh inactive.
For COc1ccc(/C=C/C(=O)c2ccc(Cl)s2)cc1O the results were Myeloid diff MLP inactive, EBI2 block inactive, MC4R antag cAMP inactive, MC4R ag barr inactive and Exocytosis inh inactive.
S=C(NCCN(C1CCCCC1)C1CCCC1)Nc1cccc(Cl)c1 was read as Myeloid diff MLP active, EBI2 block inactive, MC4R antag cAMP inactive, MC4R ag barr inactive and Exocytosis inh inactive.
`CC(=O)Nc1cc(-c2cccc(C(=O)N(C)C)c2)cn2c(-c3ccccc3)cnc12` gave Myeloid diff MLP inactive, EBI2 block inactive, MC4R antag cAMP inactive, MC4R ag barr inactive and Exocytosis inh inactive.
O=C(/C=C/c1ccccc1)c1ccccc1 was read as Myeloid diff MLP inactive, EBI2 block inactive, MC4R antag cAMP inactive, MC4R ag barr inactive and Exocytosis inh inactive.
Cc1ccc(S(=O)(=O)N(C(=O)c2ccncc2)c2ccc(OC(=O)c3ccncc3)c3ccccc23)cc1 was read as Myeloid diff MLP inconclusive, EBI2 block inactive, MC4R antag cAMP inactive, MC4R ag barr inactive and Exocytosis inh 118.
`Cc1oc(C(C)(C)C)cc1C(=O)N1CCN(c2ncccc2C(F)(F)F)CC1` gave Myeloid diff MLP inactive, EBI2 block inactive, MC4R antag cAMP inactive, MC4R ag barr inactive and Exocytosis inh inactive.
`Cc1ccccc1N(CC(=O)NCC1CCCO1)C(=O)CNS(=O)(=O)c1ccc(F)cc1` (stereo not drawn) gave Myeloid diff MLP inactive, EBI2 block inactive, MC4R antag cAMP inactive, MC4R ag barr inactive and Exocytosis inh inactive.
`COc1ccc(C(=O)C(C)OC(=O)c2cccc(S(=O)(=O)Nc3cc(Cl)c(OC)cc3OC)c2)cc1` (stereo not drawn) gave Myeloid diff MLP inactive, EBI2 block 37.1, MC4R antag cAMP inactive, MC4R ag barr inactive and Exocytosis inh inactive.
`Cc1nc(/N=C(\N)N(C)C)[nH]c(=O)c1C` gave Myeloid diff MLP inactive, EBI2 block inactive, MC4R antag cAMP inactive, MC4R ag barr inactive and Exocytosis inh inactive.
For Nc1ncnc2c1ncn2[C@@H]1O[C@H](CNCC#Cc2ccccc2)[C@@H](O)[C@H]1O the results were Myeloid diff MLP active, EBI2 block inactive, MC4R antag cAMP inactive, MC4R ag barr inactive and Exocytosis inh inactive.
`COc1ncnc2c1ncn2CCCNCC(c1ccccc1)c1ccccc1` gave Myeloid diff MLP inactive, EBI2 block inactive, MC4R antag cAMP inactive, MC4R ag barr inactive and Exocytosis inh inactive.
For C#CCOCCOCCOCCNc1nc(N2CCN(C(=O)CCCCCCCCCCNC(=O)[C@@H](CCSC)n3cc(CCO)nn3)CC2)nc(N2CCN(C(=O)CCCCCCCCCCNC(=O)[C@H](CCCN=C(N)N)n3cc(C[C@@H](C)CC)nn3)CC2)n1 the results were Myeloid diff MLP inactive, EBI2 block inactive, MC4R antag cAMP 60, MC4R ag barr inactive and Exocytosis inh inactive.
Screening O=C(NCC1OCCc2ccccc21)c1ccc(NC(=O)c2cccc(Br)c2)cc1 (stereo not drawn) returned Myeloid diff MLP inactive, EBI2 block inactive, MC4R antag cAMP inactive, MC4R ag barr 9.5 and Exocytosis inh inactive.
Screening Cc1ccc(-c2cn3nc(-c4ccccc4)c(-c4ccccc4)nc3n2)cc1 returned Myeloid diff MLP active, EBI2 block inactive, MC4R antag cAMP inactive, MC4R ag barr inactive and Exocytosis inh inactive.
For COc1ccc(NC(=O)C2(C)CCN2C(=O)C(C)C)cc1F (stereo not drawn) the results were Myeloid diff MLP inactive, EBI2 block inactive, MC4R antag cAMP inactive, MC4R ag barr inactive and Exocytosis inh inactive.
Cn1nnnc1Sc1ncnc2scc(-c3ccccc3)c12 was read as EBI2 block inactive, MC4R antag cAMP inactive, MC4R ag barr inactive and Exocytosis inh inactive.
Screening CCC(=O)Nc1ccccc1-c1nnn(CC(=O)N2c3ccccc3CC2C)n1 (stereo not drawn) returned Myeloid diff MLP inactive, EBI2 block inactive, MC4R antag cAMP inactive, MC4R ag barr inactive and Exocytosis inh inactive.
